Experimental data from ChEMBL document CHEMBL4330168, “Monomeric and Dimeric Cytotoxic Guaianolide-Type Sesquiterpenoids from the Aerial Parts of Chrysanthemum indicum” (J Nat Prod, 2019).

Key:
Assay type in all cases: functional, cell-based
SUNE1 = test: Cytotoxicity against human SUNE1 cells after 48 hrs by MTT assay; settings: SUNE1, 48 h
Summary of the method: (§1)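 Growth inhibition in nasopharyngeal carcinoma lines (CNE1, CNE2, HONE-1, SUNE-1) and HT-29 colon cells. IC50 values are the mean ± SD of three experiments, with cisplatin as positive control.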

HONE1 cell line = test: Cytotoxicity against human HONE1 cells after 48 hrs by MTT assay; settings: HONE1, 48 h; summary of the method: as §1
CNE-2 = test: Cytotoxicity against human CNE2 cells after 48 hrs by MTT assay; settings: CNE-2, 48 h; summary of the method: as §1
HT-29 = test: Cytotoxicity against human HT-29 cells after 48 hrs by MTT assay; settings: HT-29, 48 h; summary of the method: as §1
CNE = test: Cytotoxicity against human CNE1 cells after 48 hrs by MTT assay; summary of the method: as §1

`C=C1C(=O)O[C@@H]2[C@@H]3[C@@]4(C=C[C@@]3(C)[C@]3(C4)C(=O)O[C@@H]4[C@H]5C(C)=CC[C@H]5[C@](C)(O)C[C@H](O)[C@H]43)[C@](C)(O)CC[C@@H]12` was tested, and the IC50 (SUNE1) was greater than 10 µM, the IC50 (HONE1 cell line) was greater than 10 µM and the IC50 (CNE-2) was greater than 10 µM. It also gave an IC50 (HT-29) greater than 10 µM and an IC50 (CNE) greater than 10 µM.
Work on `C/C=C(\C)C(=O)O[C@H]1C[C@@](C)(O)[C@@H]2CC=C(C)[C@@H]2[C@H]2OC(=O)[C@H](C)[C@@H]21` yielded an IC50 (SUNE1) greater than 10 µM, an IC50 (HONE1 cell line) greater than 10 µM and an IC50 (CNE-2) greater than 10 µM. For the same molecule, the IC50 (HT-29) was greater than 10 µM and the IC50 (CNE) was greater than 10 µM.
For `C=C1C(=O)O[C@H]2[C@H]1[C@@H](OC(=O)/C(C)=C/C)C[C@@](C)(O)[C@]13C=C[C@](C)([C@H]21)[C@]1(C3)C(=O)O[C@@H]2[C@H]3C(C)=CC[C@H]3[C@](C)(O)C[C@H](O)[C@H]21`, the IC50 (SUNE1) was greater than 10 µM, the IC50 (HONE1 cell line) was 7.5 µM and the IC50 (CNE-2) was greater than 10 µM. It also gave an IC50 (HT-29) greater than 10 µM and an IC50 (CNE) greater than 10 µM.
`C=C1C(=O)O[C@@H]2[C@@H]3[C@@]4(C=C[C@@]3(C)[C@]3(C4)C(=O)O[C@@H]4[C@H]5C(C)=CC(=O)C5=C(C)CC[C@H]43)[C@](C)(O)CC[C@@H]12` gave an IC50 (SUNE1) greater than 10 µM, an IC50 (HONE1 cell line) greater than 10 µM and an IC50 (CNE-2) greater than 10 µM. For the same molecule, the IC50 (HT-29) was greater than 10 µM and the IC50 (CNE) was greater than 10 µM.
Work on `C/C=C(\C)C(=O)O[C@H]1CC(C)=C2C[C@H](O)[C@](C)(O)[C@@H]2[C@H]2OC(=O)[C@@H](C)[C@@H]21` yielded an IC50 (SUNE1) greater than 10 µM, an IC50 (HONE1 cell line) greater than 10 µM and an IC50 (CNE-2) greater than 10 µM. It also gave an IC50 (HT-29) greater than 10 µM and an IC50 (CNE) greater than 10 µM.
For `CC1=CC[C@@H]2[C@H]1[C@H]1OC(=O)[C@H](C)[C@@H]1[C@@H](O)C[C@@]2(C)O`, the IC50 (SUNE1) was greater than 10 µM, the IC50 (HONE1 cell line) was greater than 10 µM and the IC50 (CNE-2) was greater than 10 µM. The IC50 (HT-29) was greater than 10 µM and the IC50 (CNE) was greater than 10 µM.
`C=C1C(=O)O[C@@H]2[C@H]3C(C)=CC[C@H]3[C@](C)(O)C[C@H](OC(=O)/C(C)=C\C)[C@@H]12` was tested, and the IC50 (SUNE1) was 5.6 µM, the IC50 (HONE1 cell line) was 7.6 µM and the IC50 (CNE-2) was 7.4 µM. For the same molecule, the IC50 (HT-29) was greater than 10 µM and the IC50 (CNE) was 7.3 µM.
Work on `C/C=C(\C)C(=O)O[C@H]1C[C@@](C)(O)[C@]23C=C[C@](C)([C@@H]2[C@H]2OC(=O)[C@@H](C)[C@@H]21)[C@]1(C3)C(=O)O[C@@H]2[C@H]3C(C)=CC[C@H]3[C@](C)(O)C[C@H](O)[C@H]21` yielded an IC50 (SUNE1) greater than 10 µM, an IC50 (HONE1 cell line) of 9.2 µM and an IC50 (CNE-2) of 9.9 µM. For the same molecule, the IC50 (HT-29) was greater than 10 µM and the IC50 (CNE) was greater than 10 µM.
